Values after ≈ are worked out from the molar mass of the structure shown.
System: not listed separately
Assay: Selectivity for PDE4B over PDE1
Conditions: not given

For `Cc1cc(S(C)(=O)=O)cc2c1NNC(C(N)=O)=C2Nc1cccc(C#N)c1`, which Selectivity ratio is on record?
Its Selectivity ratio is greater than 100.

System: not listed separately
Assay: Selectivity for PDE4B over PDE7
Conditions: not given

With `Cc1cc(S(C)(=O)=O)cc2c1NNC(C(N)=O)=C2Nc1cccc(C#N)c1` as the compound, how does the Selectivity ratio read?
Its Selectivity ratio is greater than 100.

System: not listed separately
Assay: Oral bioavailability in rat
Type: ADME, organism-based
Conditions: in vivo

With `CS(=O)(=O)c1ccc2c(c1)C(Nc1cncc(Cl)c1)=C(C(N)=O)NN2` as the compound, how does the bioavailability read?
Its bioavailability is 66%.

For `Cc1cc(S(C)(=O)=O)cc2c1NNC(C(N)=O)=C2Nc1cncc(Cl)c1`, which bioavailability is on record?
Its bioavailability is 50%.

Which bioavailability does the source give for `CCn1nccc1NC1=C(C(N)=O)NNc2c(C)cc(S(=O)(=O)CC)cc21` here?
Its bioavailability is 41%.

Which bioavailability does the source give for `Cc1cc(S(C)(=O)=O)cc2c1NNC(C(N)=O)=C2Nc1cccc(C#N)c1` here?
Its bioavailability is 17%.

For `Cc1cc(S(C)(=O)=O)cc2c1NNC(C(N)=O)=C2Nc1cncc(F)c1`, which bioavailability is on record?
The bioavailability was 34%.

For `CC(C)(C)S(=O)(=O)c1ccc2c(c1)C(Nc1cncc(F)c1)=C(C(N)=O)NN2`, which bioavailability is on record?
The bioavailability was 57%.

System: not listed separately
Assay: Selectivity for PDE4B over PDE5
Conditions: not given

For `Cc1cc(S(C)(=O)=O)cc2c1NNC(C(N)=O)=C2Nc1cccc(C#N)c1`, which Selectivity ratio is on record?
The Selectivity ratio was greater than 100.

System: not listed separately
Assay: Half life in cynomolgus monkey
Type: ADME, organism-based, Macaca fascicularis
Conditions: in vivo
Summary of the method: (§1)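 Cynomolgus monkey pharmacokinetics after oral dosing as a solution in 10% DMSO, 15% PEG400, 75% water; a second arm used suspension dosing of particle-size-reduced material in 1% methyl cellulose. Values are means of three experiments.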

For `Cc1cc(S(C)(=O)=O)cc2c(Nc3cccc(C#N)c3)c(C(N)=O)cnc12`, which half-life is on record?
Its half-life is 0.8 h.

For `Cc1cc(S(C)(=O)=O)cc2c(Nc3cccc(C#N)c3)c(C(N)=O)c(=O)[nH]c12`, which half-life is on record?
The half-life was 4.2 h.

For `Cc1cc(S(C)(=O)=O)cc2c1NNC(C(N)=O)=C2Nc1cccc(C#N)c1`, which half-life is on record?
Its half-life is 7.2 h.

System: not listed separately
Assay: Clearance in cynomolgus monkey plasma
Type: ADME, organism-based, Macaca fascicularis
Conditions: not given
Summary of the method: as §1

Which clearance does the source give for `Cc1cc(S(C)(=O)=O)cc2c(Nc3cccc(C#N)c3)c(C(N)=O)cnc12` here?
Its clearance is 82 mL/min/kg.

For `Cc1cc(S(C)(=O)=O)cc2c(Nc3cccc(C#N)c3)c(C(N)=O)c(=O)[nH]c12`, which clearance is on record?
The clearance was 5.9 mL/min/kg.

Which clearance does the source give for `Cc1cc(S(C)(=O)=O)cc2c1NNC(C(N)=O)=C2Nc1cccc(C#N)c1` here?
Its clearance is 1.6 mL/min/kg.

System: not listed separately
Assay: Oral bioavailability in cynomolgus monkey
Type: ADME, organism-based, Macaca fascicularis
Conditions: in vivo
Summary of the method: as §1

For `Cc1cc(S(C)(=O)=O)cc2c(Nc3cccc(C#N)c3)c(C(N)=O)cnc12`, which bioavailability is on record?
Its bioavailability is 33%.

With `Cc1cc(S(C)(=O)=O)cc2c(Nc3cccc(C#N)c3)c(C(N)=O)c(=O)[nH]c12` as the compound, how does the bioavailability read?
The bioavailability was 52%.

Which bioavailability does the source give for `Cc1cc(S(C)(=O)=O)cc2c1NNC(C(N)=O)=C2Nc1cccc(C#N)c1` here?
Its bioavailability is 64%.

Target: 3',5'-cyclic-AMP phosphodiesterase 4B (Homo sapiens, UniProt Q07343)
Sequence (Q07343 whole entry, the tested form may be a part): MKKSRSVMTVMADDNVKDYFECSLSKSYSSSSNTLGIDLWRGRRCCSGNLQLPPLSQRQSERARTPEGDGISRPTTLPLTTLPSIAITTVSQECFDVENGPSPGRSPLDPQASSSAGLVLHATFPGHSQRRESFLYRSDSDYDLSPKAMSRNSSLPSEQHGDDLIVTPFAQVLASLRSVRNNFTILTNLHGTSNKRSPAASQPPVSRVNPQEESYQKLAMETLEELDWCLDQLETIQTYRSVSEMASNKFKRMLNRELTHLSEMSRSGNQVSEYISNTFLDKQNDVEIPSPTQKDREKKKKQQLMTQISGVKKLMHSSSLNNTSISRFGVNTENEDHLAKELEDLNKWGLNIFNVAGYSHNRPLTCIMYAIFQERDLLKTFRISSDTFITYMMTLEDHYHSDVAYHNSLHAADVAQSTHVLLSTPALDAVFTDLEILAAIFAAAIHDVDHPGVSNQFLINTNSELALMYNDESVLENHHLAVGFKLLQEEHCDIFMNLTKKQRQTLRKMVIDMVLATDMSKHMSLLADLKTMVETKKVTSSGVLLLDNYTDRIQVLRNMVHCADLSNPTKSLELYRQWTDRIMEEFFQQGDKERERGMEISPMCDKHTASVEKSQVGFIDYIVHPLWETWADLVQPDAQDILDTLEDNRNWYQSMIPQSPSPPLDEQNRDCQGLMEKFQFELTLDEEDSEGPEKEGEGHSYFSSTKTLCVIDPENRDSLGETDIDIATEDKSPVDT
Assay: Inhibition of PDE4B catalytic domain by scintillation proximity assay
Conditions: not given
Summary of the method: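 PDE4B catalytic activity inhibition measured by scintillation proximity assay; pIC50 reported as mean of two determinations.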

With `CS(=O)(=O)c1ccc2c(c1)C(Nc1cncc(Cl)c1)=C(C(N)=O)NN2` as the compound, how does the IC50 read?
Its IC50 is 0.794 nM.

With `Cc1cc(S(C)(=O)=O)cc2c1NNC(C(N)=O)=C2Nc1cncc(Cl)c1` as the compound, how does the IC50 read?
Its IC50 is 0.0794 nM.

For `CS(=O)(=O)c1cc(F)c2c(c1)C(Nc1cncc(F)c1)=C(C(N)=O)NN2`, which IC50 is on record?
Its IC50 is 0.631 nM.

With `CCn1nccc1NC1=C(C(N)=O)NNc2c(C)cc(S(=O)(=O)CC)cc21` as the compound, how does the IC50 read?
Its IC50 is 0.316 nM.

With `Cc1cc(S(C)(=O)=O)cc2c(Nc3cccc(C#N)c3)c(C(N)=O)c(=O)[nH]c12` as the compound, how does the IC50 read?
Its IC50 is 1 nM.

Which IC50 does the source give for `Cc1cc(S(C)(=O)=O)cc2c1NNC(C(N)=O)=C2Nc1cccc(C#N)c1` here?
Its IC50 is less than 1 nM.

Which IC50 does the source give for `Cc1cc(S(C)(=O)=O)cc2c1NNC(C(N)=O)=C2Nc1cncc(F)c1` here?
The IC50 was less than 0.501 nM.

For `CC(C)(C)S(=O)(=O)c1ccc2c(c1)C(Nc1cncc(F)c1)=C(C(N)=O)NN2`, which IC50 is on record?
The IC50 was 0.501 nM.

System: not listed separately
Assay: Selectivity for PDE4B over PDE6
Conditions: not given

With `Cc1cc(S(C)(=O)=O)cc2c1NNC(C(N)=O)=C2Nc1cccc(C#N)c1` as the compound, how does the Selectivity ratio read?
The Selectivity ratio was greater than 100.

System: not listed separately
Assay: Selectivity for PDE4B over PDE3
Conditions: not given

With `Cc1cc(S(C)(=O)=O)cc2c1NNC(C(N)=O)=C2Nc1cccc(C#N)c1` as the compound, how does the Selectivity ratio read?
The Selectivity ratio was greater than 100.

System: not listed separately
Assay: Selectivity for PDE4B over PDE2
Conditions: not given

With `Cc1cc(S(C)(=O)=O)cc2c1NNC(C(N)=O)=C2Nc1cccc(C#N)c1` as the compound, how does the Selectivity ratio read?
The Selectivity ratio was greater than 100.

System: not listed separately
Assay: Aqueous solubility of the compound
Type: physicochemical
Conditions: not given

For `CS(=O)(=O)c1ccc2c(c1)C(Nc1cncc(Cl)c1)=C(C(N)=O)NN2`, which solubility is on record?
Its solubility is 7 µg/mL (≈ 18.4 µM).

Which solubility does the source give for `Cc1cc(S(C)(=O)=O)cc2c(Nc3cccc(C#N)c3)c(C(N)=O)cnc12` here?
Its solubility is 1 µg/mL (≈ 2.63 µM).

For `Cc1cc(S(C)(=O)=O)cc2c1NNC(C(N)=O)=C2Nc1cncc(Cl)c1`, which solubility is on record?
The solubility was 12 µg/mL (≈ 30.5 µM).

For `Cc1cc(S(C)(=O)=O)cc2c1NNC(C(N)=O)=C2Nc1cccc(C#N)c1`, which solubility is on record?
Its solubility is 1 µg/mL (≈ 2.61 µM).

With `Cc1cc(S(C)(=O)=O)cc2c1NNC(C(N)=O)=C2Nc1cncc(F)c1` as the compound, how does the solubility read?
The solubility was 37 µg/mL (≈ 98 µM).

With `CC(C)(C)S(=O)(=O)c1ccc2c(c1)C(Nc1cncc(F)c1)=C(C(N)=O)NN2` as the compound, how does the solubility read?
Its solubility is 1 µg/mL (≈ 2.47 µM).

System: Blood
Assay: Inhibition of LPS-induced TNFalpha production in human whole blood
Type: functional, tissue-based
Conditions: not given

With `CS(=O)(=O)c1ccc2c(c1)C(Nc1cncc(Cl)c1)=C(C(N)=O)NN2` as the compound, how does the IC50 read?
The IC50 was 31.6 nM.

For `Cc1cc(S(C)(=O)=O)cc2c(Nc3cccc(C#N)c3)c(C(N)=O)cnc12`, which IC50 is on record?
The IC50 was 12.6 nM.

For `Cc1cc(S(C)(=O)=O)cc2c1NNC(C(N)=O)=C2Nc1cncc(Cl)c1`, which IC50 is on record?
Its IC50 is 1.58 nM.

For `CS(=O)(=O)c1cc(F)c2c(c1)C(Nc1cncc(F)c1)=C(C(N)=O)NN2`, which IC50 is on record?
Its IC50 is 158 nM.

With `CCn1nccc1NC1=C(C(N)=O)NNc2c(C)cc(S(=O)(=O)CC)cc21` as the compound, how does the IC50 read?
Its IC50 is 10 nM.

With `Cc1cc(S(C)(=O)=O)cc2c(Nc3cccc(C#N)c3)c(C(N)=O)c(=O)[nH]c12` as the compound, how does the IC50 read?
Its IC50 is 25.1 nM.

Which IC50 does the source give for `Cc1cc(S(C)(=O)=O)cc2c1NNC(C(N)=O)=C2Nc1cccc(C#N)c1` here?
Its IC50 is 2.51 nM.

Which IC50 does the source give for `Cc1cc(S(C)(=O)=O)cc2c1NNC(C(N)=O)=C2Nc1cncc(F)c1` here?
Its IC50 is 5.01 nM.

Which IC50 does the source give for `CC(C)(C)S(=O)(=O)c1ccc2c(c1)C(Nc1cncc(F)c1)=C(C(N)=O)NN2` here?
The IC50 was 12.6 nM.

Source: ChEMBL document CHEMBL1153148, “Addressing species specific metabolism and solubility issues in a quinoline series of oral PDE4 inhibitors” (Bioorg Med Chem Lett, 2010)
